Rows were chosen to be rich in hits. Some 1.3% of all compounds tested hit in one or more screens of this group.
Diaph inh CS: inhibits diaphorase or chemically oxidizes, flagging diaphorase assay artifacts. AID 1217. actives 0.69% (n = 190,000). diaphorase resazurin-to-resorufin fluorescence, NADH, 16 min; bacterial (C. kluyveri) enzyme, not human. inhibition, % at 20 µM;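 active = primary screen inhibition at 20 µM above a set limit, cut at about 50% in these data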
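Test system: bacterial diaphorase enzyme (C. kluyveri); Quantity: 0.14 U/mL diaphorase, enzyme working solution; Times: reaction incubation of 16 min at room temperature; Measured by: fluorescence of resorufin formed from resazurin, Ex 544/Em 590 nm; Benchmarks: positive control minus NADH, DMSO neutral control.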
G6PDH counter: L. mesenteroides G6PDH inhibition counter-screen; Purified L. mesenteroides G6PDH, diaphorase/resazurin coupled fluorescence, 45 min; inhibition, % at 5 µM; actives 0.12% (n = 200,000); in the data active = inhibition above about 50%
PfG6PD inh: PfG6PD (Plasmodium falciparum) enzyme inhibition; PfGluPho enzyme, NADPH resazurin-diaphorase fluorescence; inhibition, % at 20 µM; actives 0.78% (n = 350,000); AID 504690;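 active = inhibition reaching at least a set limit at 20 µM in the primary screen, cut at about 59% in these data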
Diaph act CS: diaphorase activation or chemical reduction counter-screen; actives 0.005% (n = 190,000); activation factor at 20 µM; Diaphorase/resazurin coupled assay, resorufin fluorescence, 16 min; active compounds read high; 1 = vehicle wells, 0 = NADH-free wells;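 active = diaphorase activity raised at least twofold by the compound at 20 µM; inactive = activation factor below 2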
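Test system: Clostridium kluyveri diaphorase, purified enzyme. Buffer or medium: 50 mM HEPES pH 7.4 buffer plus MgCl2 and Tween 20. Also added: 0.114 mM NADH and 0.1 mM resazurin, final amounts. Dosing: compound 20 µM once, DMSO 1%. Schedule: 16 min enzyme reaction, ambient temperature. Detection: fluorescence of resorufin, 544 nm excitation, 590 nm emission.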
HKDC1 inhibitor: inhibitors of human hexokinase HKDC1 | recombinant HKDC1, G6PDH/diaphorase resazurin coupled fluorescence | actives 0.16% (n = 340,000) | AID 493160 | inhibition, % at 20 µM | Q2TB90;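 active = inhibition above about 35% when tested at 20 µM, limit read from the data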
Target sequence (Q2TB90 whole entry, looked up): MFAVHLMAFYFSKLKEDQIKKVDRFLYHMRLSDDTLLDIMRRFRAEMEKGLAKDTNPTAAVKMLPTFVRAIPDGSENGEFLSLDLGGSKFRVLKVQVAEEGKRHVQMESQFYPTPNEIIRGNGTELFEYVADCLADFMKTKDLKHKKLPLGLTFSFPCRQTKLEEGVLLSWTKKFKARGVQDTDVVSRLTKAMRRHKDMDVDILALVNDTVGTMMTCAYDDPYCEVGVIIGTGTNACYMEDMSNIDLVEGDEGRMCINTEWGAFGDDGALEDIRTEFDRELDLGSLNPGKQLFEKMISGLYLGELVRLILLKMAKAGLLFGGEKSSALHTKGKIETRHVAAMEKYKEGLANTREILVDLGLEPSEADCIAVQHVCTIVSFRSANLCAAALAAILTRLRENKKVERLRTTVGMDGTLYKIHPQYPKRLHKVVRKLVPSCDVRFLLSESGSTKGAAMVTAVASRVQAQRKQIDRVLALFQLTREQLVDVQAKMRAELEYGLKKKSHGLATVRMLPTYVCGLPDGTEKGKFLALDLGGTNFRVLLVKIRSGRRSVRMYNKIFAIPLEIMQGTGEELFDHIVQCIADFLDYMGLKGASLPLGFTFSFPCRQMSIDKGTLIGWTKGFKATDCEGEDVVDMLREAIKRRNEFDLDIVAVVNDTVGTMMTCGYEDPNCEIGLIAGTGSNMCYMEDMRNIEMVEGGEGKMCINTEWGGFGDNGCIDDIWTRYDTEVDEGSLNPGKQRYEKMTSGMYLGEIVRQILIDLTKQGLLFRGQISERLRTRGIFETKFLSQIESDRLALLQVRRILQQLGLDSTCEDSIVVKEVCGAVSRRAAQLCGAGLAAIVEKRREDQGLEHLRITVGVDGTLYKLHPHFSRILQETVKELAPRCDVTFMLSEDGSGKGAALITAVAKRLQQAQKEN
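System: Recombinant HKDC1 hexokinase | Amount: HKDC1 at 5 µg/mL | Reagent: Glucose with 1 mM ATP | Doses: Single 20 µM dose | Incubation: Reaction time 90 min, room temperature, protected from light | Signal: Coupled resazurin fluorescence, excitation 525 nm, emission 613 nm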
PfG6PD confirm: confirmation of Plasmodium falciparum G6PD inhibitors; inhibition, % at 20 µM; recombinant PfGluPho, NADPH-diaphorase-resazurin fluorescence; actives 34% (n = 2,400); AID 504753; shares compounds with PfG6PD inh;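 active = inhibition of at least 50% at 20 µM in any single replicate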
Diaph ctr 10uM: counter-screen for P. falciparum G6PD inhibitors: diaphorase inhibitors, oxidizers. inhibition, % at 20 µM. shares compounds with PfG6PD inh. diaphorase-coupled resazurin reduction, fluorescence, NADPH 10 uM. actives 39% (n = 820);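 active = average inhibition reaching 50% or more with the compound at 20 µM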;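 note: resorufin red fluorescence formed as diaphorase reduces resazurin using NADPH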
Diaphorase 30uM: inhibits diaphorase or oxidizes, flagging false PfG6PD hits. Diaphorase/resazurin coupled assay, resorufin fluorescence, 30 uM NADPH. AID 504863. shares compounds with PfG6PD inh. inhibition, % at 20 µM. actives 29% (n = 820);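 active = inhibition averaging 50% or more, tested at 20 µM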
A number is an active result; n = inactive; x = not tested or not shown.

SMILES	Diaph inh CS	G6PDH counter	PfG6PD inh	Diaph act CS	HKDC1 inhibitor	PfG6PD confirm	others
c1ccn2cc(-c3ccc4c(c3)OCCO4)nc2c1	n	n	n	n	n	x
O=C(C1=C[C@@H](c2ccc3c(c2)OCO3)C[C@@H](OCCCCO)O1)N1CCN(Cc2ccc3c(c2)OCO3)CC1	n	n	n	n	n	x
CC(C(=O)NCC(=O)Nc1ccc(F)c(F)c1F)N1CCN(Cc2ccc(C#N)cc2)CC1 (centres undefined)	x	x	n	x	n	x
Cc1nc(NS(=O)(=O)c2ccccc2)sc1C(=O)NNS(=O)(=O)c1ccccc1	x	x	n	x	n	x
CSCc1c(C(=O)Nc2ccc3c(c2)OCO3)oc2ccccc12	x	x	68	x	n	n
Cc1ccc(Sc2c(C)[nH]n(C(C)(C)C)c2=O)cc1	n	n	n	n	n	x
C=C1CCN(C(CC(C)C)C(=O)OC)S(=O)(=O)c2ccccc21 (centres undefined)	x	x	n	x	n	x
CCOC(=O)c1sc(=S)n(C)c1NC(=O)c1ccccc1	n	n	64.1	n	n	n
O=C(CCSCCC(=O)NN=Cc1ccccc1)NN=Cc1ccccc1	x	x	71.7	x	n	55.5	Diaph ctr 10uM=n;Diaphorase 30uM=n
N#Cc1c(/N=C/C=C/c2ccccc2)sc2c1CCCC2	n	n	59.7	n	n	n
CCOc1ccc2ccccc2c1/C=N/NC(=O)c1ccncc1	x	x	72.3	x	n	66.4	Diaph ctr 10uM=60.8;Diaphorase 30uM=n
O=C1C(=Cc2ccccc2O)SC(=S)N1CCCN1CCOCC1	x	x	71.3	x	x	n
CCCOc1ccc2oc(=O)c3c(c2c1)CCCN3C(=O)CN(C)Cc1ccccc1	n	n	77.8	n	n	n
CC(C)(C)Sc1ccccc1S(=O)(=O)C(C)(C)C	x	x	n	x	n	x
CCc1ccc(Nc2nnc(SCC(=O)N(C)C3CCS(=O)(=O)C3)s2)cc1 (centres undefined)	x	x	n	x	n	x
N#Cc1cccc(NC(=O)Cc2ccsc2)c1	x	x	n	x	n	x
COCCCNC(=S)N/N=C/c1ccccc1O	x	x	n	x	n	x
Cc1ccc2nc3c(cc(S(=O)(=O)c4ccccc4)c(=N)n3C3CCCC3)c(=O)n2c1	x	x	69.3	x	n	n
Cc1ccc(S(=O)(=O)Oc2cccc(/C=N/Nc3ccc(C(=O)O)cc3)c2)cc1	x	x	97.6	x	n	67.1	Diaph ctr 10uM=60.3;Diaphorase 30uM=n
Nc1nonc1-n1nnc(C(=O)N/N=C/c2cccc(Cl)c2)c1-c1cccs1	x	x	126	x	n	98	Diaph ctr 10uM=94;Diaphorase 30uM=75
O=C(CSc1nnc(-c2cccs2)n1CC1CCCO1)c1cc2ccccc2o1 (centres undefined)	n	n	n	n	n	x
COc1c(Cl)cccc1-c1cn2ccc(C)cc2n1	x	x	83	x	n	n
CCC1(CC)Cc2ccccc2-c2nc(NN)[nH]c(=O)c21	x	x	76	x	n	n
COc1ccc(C2C(C(=O)OC(C)C)=C(C)N=c3s/c(=C\c4cccs4)c(=O)n32)cc1 (centres undefined)	n	n	n	n	n	x
CCc1ccc2c(c1)C(C)=CC(C)(C)N2	n	n	n	n	n	x
SMILES	Diaph inh CS	G6PDH counter	PfG6PD inh	Diaph act CS	HKDC1 inhibitor	PfG6PD confirm	others
Brc1cc2[nH]cnc2c2ccccc12	n	n	59	n	n	50	Diaph ctr 10uM=n;Diaphorase 30uM=n
O=C(COc1ccc(Cl)cc1Cl)N/N=C/c1cccnc1	x	x	n	x	n	x
Cc1ccc2cc(C)c3nnc(SCC(=O)c4cccs4)n3c2c1C	n	n	n	n	n	x
Cn1cc(S(=O)(=O)CC(=O)N2CCc3ccccc32)c2ccccc21	n	n	74.3	n	n	53.4	Diaph ctr 10uM=n;Diaphorase 30uM=n
CC(Sc1nc(N2CCOCC2)c2c(c1C#N)CC(C)(C)OC2)C(=O)Nc1ccccc1 (centres undefined)	n	n	60	n	n	n
CCn1c(SCc2nnc(-c3ccccc3)o2)nc2c1c(=O)n(C)c(=O)n2C	n	n	x	n	x	x
CC(Sc1ccc2c(c1)OCCO2)C(=O)Nc1ccc2c(c1)OCO2 (centres undefined)	n	n	n	n	n	x
O=C(/C=C/c1ccc(O)cc1)c1ccc(NC2=C(N3CCCCC3)C(=O)c3ccccc3C2=O)cc1	n	52	71	n	n	n

Screening data: PubChem BioAssay, Sanford-Burnham Center for Chemical Genomics
